Experimental data: ChEMBL document CHEMBL4028872, “Structure-Activity Relationship, Pharmacological Characterization, and Molecular Modeling of Noncompetitive Inhibitors of the Betaine/γ-Aminobutyric Acid Transporter 1 (BGT1)” (J Med Chem, 2017)
Converted amounts (≈) assume the structure as drawn.

Legend:
[1] = target: Sodium- and chloride-dependent GABA transporter 3 (Homo sapiens, UniProt P48066, S468Y); assay: Inhibition of human GAT3 S468Y mutant expresses in tsA201 cells assessed as reduction in [3H]GABA uptake after 3 mins by scintillation counting method; assay type: cell-based
Sequence of Sodium- and chloride-dependent GABA transporter 3 (Homo sapiens, UniProt P48066, S468Y) (P48066 whole entry S468Y): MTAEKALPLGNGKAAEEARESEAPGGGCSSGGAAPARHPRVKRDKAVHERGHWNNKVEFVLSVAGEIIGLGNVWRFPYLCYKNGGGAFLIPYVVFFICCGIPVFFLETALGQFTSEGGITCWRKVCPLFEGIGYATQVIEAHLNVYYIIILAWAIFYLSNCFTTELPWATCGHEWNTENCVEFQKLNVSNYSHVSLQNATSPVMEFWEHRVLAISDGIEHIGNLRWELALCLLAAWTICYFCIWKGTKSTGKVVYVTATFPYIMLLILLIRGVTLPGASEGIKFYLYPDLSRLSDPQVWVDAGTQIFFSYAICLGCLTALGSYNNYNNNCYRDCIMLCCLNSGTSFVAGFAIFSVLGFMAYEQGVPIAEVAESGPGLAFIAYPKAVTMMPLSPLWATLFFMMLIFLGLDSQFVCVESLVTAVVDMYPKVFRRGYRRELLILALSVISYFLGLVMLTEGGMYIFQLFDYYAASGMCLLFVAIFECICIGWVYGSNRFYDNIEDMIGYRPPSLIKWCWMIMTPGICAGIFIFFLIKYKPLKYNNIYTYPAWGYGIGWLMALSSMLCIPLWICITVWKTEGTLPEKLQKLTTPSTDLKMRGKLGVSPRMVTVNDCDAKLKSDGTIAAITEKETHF
Outline: (§1)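 Site-directed mutant transporters transiently transfected (PolyFect) into tsA201 cells, plated and used about 24 h later. Cells were washed with HBSS containing 20 mM HEPES, 1 mM CaCl2 and 1 mM MgCl2, pH 7.4. Uptake of 30 nM [3H]GABA was run with varied inhibitor concentrations for 3 min at 37 °C, then three ice-cold washes and scintillation counting. IC50 was taken from variable-slope sigmoidal fits. Triplicates, at least three independent experiments.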

[2] = target: Sodium- and chloride-dependent GABA transporter 3 (Homo sapiens, UniProt P48066, L314Q); assay: Inhibition of human GAT3 L314Q mutant expresses in tsA201 cells assessed as reduction in [3H]GABA uptake after 3 mins by scintillation counting method; assay type: cell-based; outline: as §1
Sequence of Sodium- and chloride-dependent GABA transporter 3 (Homo sapiens, UniProt P48066, L314Q) (P48066 whole entry L314Q): as the sequence (P48066 whole entry S468Y) above, with L314Q, Y468S counted along it

[3] = Solubility of compound in pH 7.4 phosphate buffer after 24 hrs by HPLC-UV method; assay type: physicochemical
[4] = target: T1, GABA transporter 3 (Mus musculus, UniProt P31649); assay: Inhibition of mouse GAT2 expressed in HEK293 cells assessed as reduction in [3H]GABA uptake after 3 mins by scintillation counting method; assay type: cell-based
T1 sequence (P31649 whole entry): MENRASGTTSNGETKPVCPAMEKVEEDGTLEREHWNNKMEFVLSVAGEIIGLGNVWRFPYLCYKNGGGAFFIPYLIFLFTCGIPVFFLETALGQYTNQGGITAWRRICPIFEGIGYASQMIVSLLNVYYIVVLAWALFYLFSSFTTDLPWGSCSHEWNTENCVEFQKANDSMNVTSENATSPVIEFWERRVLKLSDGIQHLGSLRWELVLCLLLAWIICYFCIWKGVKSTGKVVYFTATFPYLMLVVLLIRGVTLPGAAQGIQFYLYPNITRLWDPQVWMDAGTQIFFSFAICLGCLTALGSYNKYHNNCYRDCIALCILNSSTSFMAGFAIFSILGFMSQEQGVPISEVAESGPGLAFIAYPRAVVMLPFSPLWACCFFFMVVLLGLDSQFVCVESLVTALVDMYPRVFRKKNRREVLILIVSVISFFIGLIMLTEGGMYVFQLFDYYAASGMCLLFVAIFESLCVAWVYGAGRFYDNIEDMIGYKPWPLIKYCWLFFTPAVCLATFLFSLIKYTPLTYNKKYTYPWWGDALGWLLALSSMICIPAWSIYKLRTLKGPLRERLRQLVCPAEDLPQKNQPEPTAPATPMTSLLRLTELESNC
Outline: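 HEK293 cells stably expressing mouse GAT2 were kept under blasticidin-S (5 µg/mL) selection. Ice-cold washes preceded scintillation counting. IC50 came from a variable-slope sigmoidal fit.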

[5] = target: T2, Sodium- and chloride-dependent GABA transporter 1 (Mus musculus, UniProt P31648); assay: Inhibition of mouse GAT1 expressed in HEK293 cells assessed as reduction in [3H]GABA uptake after 3 mins by scintillation counting method; assay type: cell-based
Outline: (§2)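 HEK293 lines stably expressing a single mouse GAT subtype, kept under blasticidin-S (5 µg/mL) selection. Cells were assayed about 24 h after plating with 30 nM [3H]GABA plus varying compound concentrations for 3 min at 37 °C in HBSS buffered with 20 mM HEPES (1 mM CaCl2, 1 mM MgCl2, pH 7.4). Cells were washed ice-cold and radioactivity counted. IC50 came from sigmoidal variable-slope fits.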

[6] = target: T3, GABA transporter 2 (Mus musculus, UniProt P31651); assay: Inhibition of mouse BGT1 expressed in HEK293 cells assessed as reduction in [3H]GABA uptake after 3 mins by scintillation counting method; assay type: cell-based; outline: as §2
T3 sequence (P31651 whole entry): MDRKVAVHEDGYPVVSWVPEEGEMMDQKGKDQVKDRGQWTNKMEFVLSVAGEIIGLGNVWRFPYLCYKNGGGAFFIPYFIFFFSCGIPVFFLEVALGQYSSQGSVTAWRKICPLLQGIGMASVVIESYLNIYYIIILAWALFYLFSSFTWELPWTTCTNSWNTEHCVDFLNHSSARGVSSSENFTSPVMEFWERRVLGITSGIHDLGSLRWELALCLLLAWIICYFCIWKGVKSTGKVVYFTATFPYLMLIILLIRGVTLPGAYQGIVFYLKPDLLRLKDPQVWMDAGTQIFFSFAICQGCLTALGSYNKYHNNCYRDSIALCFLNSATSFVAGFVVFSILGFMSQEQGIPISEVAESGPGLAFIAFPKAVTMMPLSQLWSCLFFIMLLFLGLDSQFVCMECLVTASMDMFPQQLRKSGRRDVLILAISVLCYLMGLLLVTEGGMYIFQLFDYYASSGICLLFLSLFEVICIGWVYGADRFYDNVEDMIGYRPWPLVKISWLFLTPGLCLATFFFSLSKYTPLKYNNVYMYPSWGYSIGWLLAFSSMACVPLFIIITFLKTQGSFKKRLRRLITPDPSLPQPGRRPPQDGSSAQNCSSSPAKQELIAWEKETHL

[7] = target: T3, GABA transporter 2; assay: Inhibition of mouse BGT1 expressed in hamster BHK cells assessed as reduction in [3H]GABA uptake after 3 mins by scintillation counting method; assay type: cell-based; details: read-out: Ki(app)
[8] = target: T1, GABA transporter 3; assay: Inhibition of mouse GAT2 expressed in hamster BHK cells assessed as reduction in [3H]GABA uptake after 3 mins by scintillation counting method; assay type: cell-based; details: read-out: Ki(app)
[9] = target: T2, Sodium- and chloride-dependent GABA transporter 1; assay: Inhibition of mouse GAT1 expressed in hamster BHK cells assessed as reduction in [3H]GABA uptake after 3 mins by scintillation counting method; assay type: cell-based; details: read-out: Ki(app)

Structure (SMILES)	IC50 [1]	IC50 [2]	solubility at 24 h [3]	IC50 [4]	IC50 [5]	IC50 ([6]; read-out: IC50)	Ki [7]	Ki [8]	Ki [9]	IC50 [6]
NCCCC(=O)O [GAMMA-AMINOBUTYRIC ACID]	1 µM	4 µM								
COc1cccc(CN2CCC(NC(=O)c3ccc(Cl)nc3Cl)CC2)c1			240 µg/mL (≈ 609 µM)	> 300 µM	> 300 µM	115 µM				
O=C(NC1CCN(Cc2cccc(C(F)(F)F)c2)CC1)c1ccc(Cl)cc1Cl			3 µg/mL (≈ 6.96 µM)	> 1000 µM	> 1000 µM	51 µM				
COc1ccccc1C1(O)CCN(CCCn2c3ccccc3c3ccccc32)CC1							1.4 µM	41 µM	19 µM	
O=C(NC1CCN(Cc2ccccc2)CC1)c1c(Cl)cc(Cl)cc1Cl			40 µg/mL (≈ 101 µM)	1700 µM	> 1000 µM	11 µM				
CCOc1cccc(CN2CCC(NC(=O)c3ccc(Cl)nc3Cl)CC2)c1			130 µg/mL (≈ 318 µM)	> 300 µM	> 300 µM	111 µM				111 µM
